Test results as given in ChEMBL document CHEMBL5303300, “EUbOPEN Chemogenomics Library - Multiplex” (2023).
Values joined by “and” are separate entries in the source; they are usually repeats but may differ in a detail not shown here. Equal values may be shown once.

System: Fibroblast
Test: Multiplex assay against human fibroblast
Type: toxicity, cell-based
Conditions: number of replicates 2
Procedure, shortened: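 On a CQ1 microscope at 37°C and 5% CO2, live cells were imaged after compound addition. They had been stained at seeding with Hoechst33342, BioTracker Green Microtubule Cytoskeleton Dye, MitoTracker Red and Annexin V Alexa Fluor 680. CellPathfinder machine-learning gating assigned cells to Hoechst high-intensity objects or normal cells, normal cells to healthy, pyknosed or fragmented nuclei, and pyknosed cells to mitotic or apoptotic. Tubulin, mitochondrial-mass and membrane-permeability phenotypes are per cents of healthy-nucleus cells.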

[1] = 12 h, 1 µM, compound concentration 1 uM
[2] = 12 h, 10 µM, compound concentration 10 uM
[3] = 24 h, 1 µM, compound concentration 1 uM
[4] = 24 h, 10 µM, compound concentration 10 uM
[5] = 48 h, 1 µM, compound concentration 1 uM
[6] = 48 h, 10 µM, compound concentration 10 uM

SMILES: CN1CCc2cc(Nc3ncc(C(F)(F)F)c(NCc4cc[nH]n4)n3)ccc2C1
- Population Apoptotic (%) [1]: 63% and 62%
- Population Fragmented Nuclei (%) [1]: 7% and 19%
- Population Healthy Nuclei (%) [1]: 63% and 58%
- Population Hoechst High Intensity Objects (%) [1]: 0%
- Population Membrane Permeable-Phenotype (%) [1]: 3% and 6%
- Population Mitochondria Different-Phenotype (%) [1]: 0% and 1%
- Population Mitotic Cells (%) [1]: 36% and 37%
- Population Normal (%) [1]: 100%
- Population Pyknosed Nuclei (%) [1]: 28% and 22%
- Population Tubulin-Different-Phenotype (%) [1]: 1% and 4%
- Total Cell Count [1]: 133 and 168
- Population Apoptotic (%) [2]: 70% and 60%
- Population Fragmented Nuclei (%) [2]: 19% and 24%
- Population Healthy Nuclei (%) [2]: 60% and 63%
- Population Hoechst High Intensity Objects (%) [2]: 0%
- Population Membrane Permeable-Phenotype (%) [2]: 9% and 11%
- Population Mitochondria Different-Phenotype (%) [2]: 1%
- Population Mitotic Cells (%) [2]: 29% and 40%
- Population Normal (%) [2]: 100%
- Population Pyknosed Nuclei (%) [2]: 20% and 11%
- Population Tubulin-Different-Phenotype (%) [2]: 16% and 18%
- Total Cell Count [2]: 180 and 262
- Population Apoptotic (%) [3]: 84% and 80%
- Population Fragmented Nuclei (%) [3]: 15%
- Population Healthy Nuclei (%) [3]: 40% and 50%
- Population Hoechst High Intensity Objects (%) [3]: 0%
- Population Membrane Permeable-Phenotype (%) [3]: 3% and 12%
- Population Mitochondria Different-Phenotype (%) [3]: 0%
- Population Mitotic Cells (%) [3]: 15% and 20%
- Population Normal (%) [3]: 100% and 99%
- Population Pyknosed Nuclei (%) [3]: 43% and 34%
- Population Tubulin-Different-Phenotype (%) [3]: 3%
- Total Cell Count [3]: 133 and 161
- Population Apoptotic (%) [4]: 61% and 84%
- Population Fragmented Nuclei (%) [4]: 26% and 20%
- Population Healthy Nuclei (%) [4]: 56% and 61%
- Population Hoechst High Intensity Objects (%) [4]: 0%
- Population Membrane Permeable-Phenotype (%) [4]: 9% and 12%
- Population Mitochondria Different-Phenotype (%) [4]: 3% and 1%
- Population Mitotic Cells (%) [4]: 38% and 15%
- Population Normal (%) [4]: 100% and 99%
- Population Pyknosed Nuclei (%) [4]: 16% and 17%
- Population Tubulin-Different-Phenotype (%) [4]: 17% and 19%
- Total Cell Count [4]: 185 and 253
- Population Apoptotic (%) [5]: 88% and 72%
- Population Fragmented Nuclei (%) [5]: 24% and 15%
- Population Healthy Nuclei (%) [5]: 40% and 67%
- Population Hoechst High Intensity Objects (%) [5]: 0%
- Population Membrane Permeable-Phenotype (%) [5]: 8% and 14%
- Population Mitochondria Different-Phenotype (%) [5]: 0%
- Population Mitotic Cells (%) [5]: 11% and 27%
- Population Normal (%) [5]: 100% and 99%
- Population Pyknosed Nuclei (%) [5]: 35% and 16%
- Population Tubulin-Different-Phenotype (%) [5]: 10% and 12%
- Total Cell Count [5]: 122 and 133
- Population Apoptotic (%) [6]: 65% and 59%
- Population Fragmented Nuclei (%) [6]: 26% and 22%
- Population Healthy Nuclei (%) [6]: 51% and 57%
- Population Hoechst High Intensity Objects (%) [6]: 0%
- Population Membrane Permeable-Phenotype (%) [6]: 5% and 9%
- Population Mitochondria Different-Phenotype (%) [6]: 1% and 0%
- Population Mitotic Cells (%) [6]: 34% and 40%
- Population Normal (%) [6]: 100%
- Population Pyknosed Nuclei (%) [6]: 22% and 19%
- Population Tubulin-Different-Phenotype (%) [6]: 14% and 19%
- Total Cell Count [6]: 184 and 251

SMILES: CC(C)c1c(NC(=O)Nc2ccc(Cl)cc2)c(=O)n(-c2ccccc2)n1C
- Population Apoptotic (%) [1]: 30% and 36%
- Population Fragmented Nuclei (%) [1]: 9% and 13%
- Population Healthy Nuclei (%) [1]: 77% and 68%
- Population Hoechst High Intensity Objects (%) [1]: 0%
- Population Membrane Permeable-Phenotype (%) [1]: 5% and 3%
- Population Mitochondria Different-Phenotype (%) [1]: 0%
- Population Mitotic Cells (%) [1]: 69% and 63%
- Population Normal (%) [1]: 100% and 99%
- Population Pyknosed Nuclei (%) [1]: 13% and 17%
- Population Tubulin-Different-Phenotype (%) [1]: 11% and 7%
- Total Cell Count [1]: 175 and 269
- Population Apoptotic (%) [2]: 34% and 46%
- Population Fragmented Nuclei (%) [2]: 9% and 7%
- Population Healthy Nuclei (%) [2]: 68%
- Population Hoechst High Intensity Objects (%) [2]: 0%
- Population Membrane Permeable-Phenotype (%) [2]: 2% and 11%
- Population Mitochondria Different-Phenotype (%) [2]: 1%
- Population Mitotic Cells (%) [2]: 65% and 53%
- Population Normal (%) [2]: 99% and 100%
- Population Pyknosed Nuclei (%) [2]: 21% and 24%
- Population Tubulin-Different-Phenotype (%) [2]: 12% and 21%
- Total Cell Count [2]: 122 and 191
- Population Apoptotic (%) [3]: 34% and 35%
- Population Fragmented Nuclei (%) [3]: 10% and 14%
- Population Healthy Nuclei (%) [3]: 75% and 71%
- Population Hoechst High Intensity Objects (%) [3]: 0%
- Population Membrane Permeable-Phenotype (%) [3]: 5% and 6%
- Population Mitochondria Different-Phenotype (%) [3]: 0% and 1%
- Population Mitotic Cells (%) [3]: 65% and 64%
- Population Normal (%) [3]: 100%
- Population Pyknosed Nuclei (%) [3]: 13%
- Population Tubulin-Different-Phenotype (%) [3]: 14% and 5%
- Total Cell Count [3]: 166 and 271
- Population Apoptotic (%) [4]: 48% and 35%
- Population Fragmented Nuclei (%) [4]: 5% and 6%
- Population Healthy Nuclei (%) [4]: 73% and 65%
- Population Hoechst High Intensity Objects (%) [4]: 0%
- Population Membrane Permeable-Phenotype (%) [4]: 7% and 6%
- Population Mitochondria Different-Phenotype (%) [4]: 0%
- Population Mitotic Cells (%) [4]: 52% and 64%
- Population Normal (%) [4]: 100%
- Population Pyknosed Nuclei (%) [4]: 20% and 27%
- Population Tubulin-Different-Phenotype (%) [4]: 13%
- Total Cell Count [4]: 123 and 204
- Population Apoptotic (%) [5]: 79% and 65%
- Population Fragmented Nuclei (%) [5]: 14% and 17%
- Population Healthy Nuclei (%) [5]: 71% and 74%
- Population Hoechst High Intensity Objects (%) [5]: 0%
- Population Membrane Permeable-Phenotype (%) [5]: 2% and 6%
- Population Mitochondria Different-Phenotype (%) [5]: 0%
- Population Mitotic Cells (%) [5]: 20% and 34%
- Population Normal (%) [5]: 100%
- Population Pyknosed Nuclei (%) [5]: 13% and 8%
- Population Tubulin-Different-Phenotype (%) [5]: 8% and 4%
- Total Cell Count [5]: 174 and 274
- Population Apoptotic (%) [6]: 53% and 47%
- Population Fragmented Nuclei (%) [6]: 17% and 14%
- Population Healthy Nuclei (%) [6]: 70% and 62%
- Population Hoechst High Intensity Objects (%) [6]: 0%
- Population Membrane Permeable-Phenotype (%) [6]: 8% and 10%
- Population Mitochondria Different-Phenotype (%) [6]: 0%
- Population Mitotic Cells (%) [6]: 46% and 52%
- Population Normal (%) [6]: 100% and 99%
- Population Pyknosed Nuclei (%) [6]: 11% and 23%
- Population Tubulin-Different-Phenotype (%) [6]: 12% and 13%
- Total Cell Count [6]: 134 and 222

SMILES: CC(=O)O[C@H]1C(=O)[C@@]2(C)[C@H]([C@H](OC(=O)c3ccccc3)[C@]3(O)C[C@H](OC(=O)[C@H](O)[C@@H](NC(=O)c4ccccc4)c4ccccc4)C(C)=C1C3(C)C)[C@]1(OC(C)=O)CO[C@@H]1C[C@@H]2O [PACLITAXEL]
- Population Apoptotic (%) [2]: 50% and 51% and 43% and 57%
- Population Fragmented Nuclei (%) [2]: 18% and 14% and 8% and 16%
- Population Healthy Nuclei (%) [2]: 60% and 57% and 66%
- Population Hoechst High Intensity Objects (%) [2]: 0%
- Population Membrane Permeable-Phenotype (%) [2]: 2% and 1%
- Population Mitochondria Different-Phenotype (%) [2]: 4% and 1% and 2% and 7%
- Population Mitotic Cells (%) [2]: 50% and 48% and 56% and 42%
- Population Normal (%) [2]: 100% and 99%
- Population Pyknosed Nuclei (%) [2]: 21% and 28% and 24% and 17%
- Population Tubulin-Different-Phenotype (%) [2]: 14% and 15% and 13%
- Population Apoptotic (%) [4]: 68% and 71% and 75% and 53%
- Population Fragmented Nuclei (%) [4]: 14% and 11% and 18%
- Population Healthy Nuclei (%) [4]: 61% and 56% and 63%
- Population Hoechst High Intensity Objects (%) [4]: 0%
- Population Membrane Permeable-Phenotype (%) [4]: 0% and 2% and 1%
- Population Mitochondria Different-Phenotype (%) [4]: 4% and 10% and 7% and 8%
- Population Mitotic Cells (%) [4]: 31% and 28% and 24% and 46%
- Population Normal (%) [4]: 100% and 99%
- Population Pyknosed Nuclei (%) [4]: 23% and 28% and 25% and 19%
- Population Apoptotic (%) [6]: 92% and 82% and 86% and 71%
- Population Fragmented Nuclei (%) [6]: 23% and 16% and 19% and 22%
- Population Healthy Nuclei (%) [6]: 60% and 62% and 63%
- Population Hoechst High Intensity Objects (%) [6]: 0%
- Population Membrane Permeable-Phenotype (%) [6]: 1% and 7% and 3%
- Population Mitochondria Different-Phenotype (%) [6]: 6% and 9% and 7%
- Population Normal (%) [6]: 100% and 99%
- Population Pyknosed Nuclei (%) [6]: 15% and 20% and 16%
- Population Tubulin-Different-Phenotype (%) [6]: 14% and 19% and 11% and 10%
